Assay results from ChEMBL document CHEMBL4715682, “Potent trifluoromethoxy, trifluoromethylsulfonyl, trifluoromethylthio and pentafluorosulfanyl containing (1,3,4-oxadiazol-2-yl)benzamides against drug-resistant Gram-positive bacteria” (RSC Med Chem, 2020).
Values after ≈ are worked out from the molar mass of the structure shown. Active and inactive are the calls of the source. No cut-off for these calls is given here.

How the values were obtained:
[1] = test system: Staphylococcus aureus; assay: Antibacterial activity against methicillin-resistant Staphylococcus aureus ATCC 33592 assessed as inhibition of visible bacterial growth incubated for 18 to 20 hrs by CLSI method; type: functional; conditions: time 18-20 hrs
Procedure, shortened: (§1)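 CLSI broth microdilution. Strains grown aerobically overnight on tryptic soy agar at 37 °C, adjusted to 0.5 McFarland and diluted in cation-adjusted Mueller–Hinton broth to about 5×10^5 CFU/mL. Compounds and control drugs serially diluted across the plate. Incubated aerobically at 37 °C for 18-20 h. MIC is the lowest concentration with no visible growth.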

[2] = test system: Caco-2; assay: Cytotoxicity against human Caco2 cells assessed as reduction in cell viability at 64 ug/ml incubated for 2 hrs by MTS assay; type: cell-based; conditions: caco-2, 2 h, dose 64 µg/ml
[3] = test system: Staphylococcus aureus; assay: Antibacterial activity against methicillin-resistant Staphylococcus aureus NRS484 assessed as inhibition of visible bacterial growth incubated for 18 to 20 hrs by CLSI method; type: functional; conditions: time 18-20 hrs; procedure, shortened: as §1
[4] = test system: Staphylococcus aureus; assay: Antibacterial activity against methicillin-resistant Staphylococcus aureus NRS123 assessed as inhibition of visible bacterial growth incubated for 18 to 20 hrs by CLSI method; type: functional; conditions: time 18-20 hrs; procedure, shortened: as §1
[5] = test system: Staphylococcus aureus; assay: Antibacterial activity against methicillin-resistant Staphylococcus aureus NRS383 assessed as inhibition of visible bacterial growth incubated for 18 to 20 hrs by CLSI method; type: functional; conditions: time 18-20 hrs; procedure, shortened: as §1
[6] = test system: Staphylococcus aureus; assay: Antibacterial activity against vancomycin-resistant Staphylococcus aureus 10 assessed as inhibition of visible bacterial growth incubated for 18 to 20 hrs by CLSI method; type: functional; conditions: time 18-20 hrs; procedure, shortened: as §1
[7] = test system: Staphylococcus aureus; assay: Antibacterial activity against methicillin-resistant Staphylococcus aureus NRS 119 assessed as inhibition of visible bacterial growth incubated for 18 to 20 hrs by CLSI method; type: functional; conditions: time 18-20 hrs; procedure, shortened: as §1
[8] = Hemolytic activity in human RBC at 128 ug/ml incubated for 60 mins relative to control; type: ADME, cell-based, Erythrocyte; conditions: red blood cells (erythrocytes), dose 128 µg/ml, read-out: Activity
Procedure, shortened: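 Single-donor human erythrocytes as a 5% v/v suspension in PBS. Compounds serially diluted in PBS, in triplicate, and incubated with RBCs at 37 °C for 60 min. PBS served as the negative control and Triton-X as the positive control. Samples spun at 4,000 rpm for 5 min and supernatant absorbance read at 540 nm. Percent hemolysis = 100×(sample−negative)/(positive−negative).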

[9] = test system: Pseudomonas aeruginosa; assay: Antibacterial activity against Pseudomonas aeruginosa ATCC 27853 assessed as inhibition of visible bacterial growth at 16 ug/ml incubated for 18 to 20 hrs by CLSI method; type: functional, organism-based; conditions: dose 16.0 µg/ml, time 18-20 hrs; procedure, shortened: as §1
[10] = test system: Staphylococcus aureus; assay: Antibacterial activity against Staphylococcus aureus ATCC 25923 assessed as inhibition of visible bacterial growth incubated for 18 to 20 hrs by CLSI method; type: functional; conditions: time 18-20 hrs; procedure, shortened: as §1
[11] = test system: Listeria monocytogenes; assay: Antibacterial activity against Listeria monocytogenes ATCC 19111 assessed as inhibition of visible bacterial growth incubated for 18 to 20 hrs by CLSI method; type: functional; conditions: time 18-20 hrs
Procedure, shortened: (§2)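 Broth microdilution per CLSI. Strains grown aerobically overnight on TSA at 37 °C, suspended to 0.5 McFarland, diluted in CAMHB to about 5×10^5 CFU/mL. Agents serially diluted across plate; aerobic incubation 37 °C for 18-20 h. MIC = lowest concentration completely preventing visible growth.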

[12] = test system: Staphylococcus aureus; assay: Antibacterial activity against methicillin-resistant Staphylococcus aureus NRS382 assessed as inhibition of visible bacterial growth incubated for 18 to 20 hrs by CLSI method; type: functional; conditions: time 18-20 hrs; procedure, shortened: as §1
[13] = test system: Staphylococcus aureus; assay: Synergistic antibacterial activity against methicillin-resistant Staphylococcus aureus ATCC 33592 assessed as fractional inhibitory concentration index in presence of methicillin by checkerboard assay; type: functional
[14] = test system: Staphylococcus aureus; assay: Synergistic antibacterial activity against methicillin-resistant Staphylococcus aureus ATCC 33592 assessed as fractional inhibitory concentration index in presence of linezolid by checkerboard assay; type: functional
[15] = test system: Acinetobacter baumannii; assay: Antibacterial activity against Acinetobacter baumannii ATCC 19606 RW4 assessed as inhibition of visible bacterial growth at 16 ug/ml incubated for 18 to 20 hrs by CLSI method; type: functional, organism-based; conditions: ATCC 19606 = CIP 70.34 = JCM 6841 RW4, dose 16.0 µg/ml, time 18-20 hrs; procedure, shortened: as §1
[16] = test system: Staphylococcus aureus; assay: Bactericidal activity against methicillin-resistant Staphylococcus aureus ATCC 33592 assessed as reduction in bacterial growth incubated for 18 hrs by CLSI method; type: functional
[17] = test system: J774; assay: Cytotoxicity against mouse J774 cells assessed as reduction in cell viability at 32 ug/ml incubated for 24 hrs by MTS assay; type: cell-based; conditions: j774, 24 h, dose 32 µg/ml
[18] = test system: Staphylococcus aureus; assay: Antibacterial activity against methicillin-resistant Staphylococcus aureus ATCC 33592 assessed as reduction in bacterial count at 3 x MIC incubated upto 24 hrs by time kill analysis; type: functional; conditions: time hrs <=24
Procedure, shortened: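 Time-kill assay. […] Samples taken at 0, 2, 4, 8, 12 and 24 h, serially diluted in PBS and plated on tryptic soy agar. Viable CFU/mL counted after 18-20 h at 37 °C.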

[19] = test system: Staphylococcus aureus; assay: Antibacterial activity against methicillin-resistant Staphylococcus aureus NRS384 assessed as inhibition of visible bacterial growth incubated for 18 to 20 hrs by CLSI method; type: functional; conditions: time 18-20 hrs; procedure, shortened: as §1
[20] = test system: Staphylococcus epidermidis; assay: Antibacterial activity against Staphylococcus epidermidis NRS101 assessed as inhibition of visible bacterial growth incubated for 18 to 20 hrs by CLSI method; type: functional; conditions: time 18-20 hrs; procedure, shortened: as §2
[21] = test system: Enterococcus faecalis; assay: Antibacterial activity against vancomycin- resistant Enterococcus faecalis ATCC 700221 assessed as inhibition of visible bacterial growth incubated for 18 to 20 hrs by CLSI method; type: functional; conditions: time 18-20 hrs; procedure, shortened: as §1
[22] = test system: Streptococcus pneumoniae; assay: Antibacterial activity against cephalosporin-resistant Streptococcus pneumoniae ATCC 51916 assessed as inhibition of visible bacterial growth incubated for 18 to 20 hrs by CLSI method; type: functional; conditions: time 18-20 hrs; procedure, shortened: as §1
[23] = test system: Escherichia coli; assay: Antibacterial activity against Escherichia coli ATCC 25404 assessed as inhibition of visible bacterial growth at 16 ug/ml incubated for 18 to 20 hrs by CLSI method; type: functional, organism-based; conditions: B ATCC 25404, dose 16.0 µg/ml, time 18-20 hrs; procedure, shortened: as §1
[24] = test system: Staphylococcus aureus; assay: Synergistic antibacterial activity against methicillin-resistant Staphylococcus aureus ATCC 33592 assessed as fractional inhibitory concentration index in presence of daptomycin by checkerboard assay; type: functional
[25] = test system: Staphylococcus aureus; assay: Antibacterial activity against methicillin-resistant Staphylococcus aureus NRS387 assessed as inhibition of visible bacterial growth incubated for 18 to 20 hrs by CLSI method; type: functional; conditions: time 18-20 hrs; procedure, shortened: as §1
[26] = test system: Staphylococcus aureus; assay: Antibacterial activity against methicillin-resistant Staphylococcus aureus NRS385 assessed as inhibition of visible bacterial growth incubated for 18 to 20 hrs by CLSI method; type: functional; conditions: time 18-20 hrs; procedure, shortened: as §1
[27] = test system: Staphylococcus aureus; assay: Antibacterial activity against methicillin-resistant Staphylococcus aureus NRS386 assessed as inhibition of visible bacterial growth incubated for 18 to 20 hrs by CLSI method; type: functional; conditions: time 18-20 hrs; procedure, shortened: as §1
[28] = test system: Streptococcus pneumoniae; assay: Antibacterial activity against […] Streptococcus pneumoniae ATCC 700677 assessed as inhibition of visible bacterial growth incubated for 18 to 20 hrs by CLSI method; type: functional; conditions: time 18-20 hrs; procedure, shortened: as §1
[29] = test system: Staphylococcus aureus; assay: Antibacterial activity against methicillin-resistant Staphylococcus aureus NRS483 assessed as inhibition of visible bacterial growth incubated for 18 to 20 hrs by CLSI method; type: functional; conditions: time 18-20 hrs; procedure, shortened: as §1
[30] = test system: Enterococcus faecalis; assay: Antibacterial activity against vancomycin- resistant Enterococcus faecalis ATCC 51299 assessed as inhibition of visible bacterial growth incubated for 18 to 20 hrs by CLSI method; type: functional; conditions: time 18-20 hrs; procedure, shortened: as §1
[31] = test system: Staphylococcus aureus; assay: Antibacterial activity against vancomycin-resistant Staphylococcus aureus 12 assessed as inhibition of visible bacterial growth incubated for 18 to 20 hrs by CLSI method; type: functional; conditions: time 18-20 hrs; procedure, shortened: as §1
[32] = test system: Staphylococcus aureus; assay: Antibacterial activity against methicillin-sensitive Staphylococcus aureus NRS 107 assessed as inhibition of visible bacterial growth incubated for 18 to 20 hrs by CLSI method; type: functional; conditions: time 18-20 hrs; procedure, shortened: as §1
[33] = test system: Staphylococcus aureus; assay: Antibacterial activity against methicillin-sensitive Staphylococcus aureus ATCC 6538 assessed as inhibition of visible bacterial growth incubated for 18 to 20 hrs by CLSI method; type: functional; conditions: time 18-20 hrs; procedure, shortened: as §1
[34] = test system: Staphylococcus aureus; assay: Synergistic antibacterial activity against methicillin-resistant Staphylococcus aureus ATCC 33592 assessed as fractional inhibitory concentration index in presence of Vancomycin; type: functional
[35] = test system: Staphylococcus aureus; assay: Bacteriostatic activity against methicillin-resistant Staphylococcus aureus ATCC 33592 assessed as reduction in bacterial growth incubated for 18 hrs by CLSI method; type: functional
[36] = test system: Caco-2; assay: Cytotoxicity against human Caco2 cells assessed as reduction in cell viability at 128 ug/ml incubated for 2 hrs by MTS assay; type: cell-based; conditions: caco-2, 2 h, dose 128 µg/ml

Row | SMILES | MIC [1] | MIC [3] | MIC [4] | MIC [5] | MIC [6] | MIC [7] | hemolysis at 1 h, 128 ug/ml [8] | inhibition [9] | MIC [10] | MIC [11] | MIC [12] | fractional inhibitory concentration index (FICI) [13] | fractional inhibitory concentration index (FICI) [14] | inhibition [15] | Activity [17] | Activity [18] | MIC [19] | MIC [20] | MIC [21] | MIC [22] | further results
1 | O=C(Nc1nnc(-c2cccs2)o1)c1ccc(S(F)(F)(F)(F)F)cc1 | 0.5 µg/mL (≈ 1.26 µM) | 0.5 µg/mL (≈ 1.26 µM) | 0.25 µg/mL (≈ 0.629 µM) | 1 µg/mL (≈ 2.52 µM) | 0.25 µg/mL (≈ 0.629 µM) | 0.06 µg/mL (≈ 0.151 µM) | 9% | inactive | 0.25 µg/mL (≈ 0.629 µM) | 0.125 µg/mL (≈ 0.315 µM) | 0.5 µg/mL (≈ 1.26 µM) | 0.5 | 1.5 | inactive | Non-Toxic | 3.96 log10CFU/ml | 0.5 µg/mL (≈ 1.26 µM) | 0.06 µg/mL (≈ 0.151 µM) | 2 µg/mL (≈ 5.03 µM) | 0.25 µg/mL (≈ 0.629 µM) | Activity [2]: Non-Toxic; MBC [16]: 1 µg/mL (≈ 2.52 µM); inhibition [23]: inactive; fractional inhibitory concentration index (FICI) [24]: 0.75; MIC [25]: 0.25 µg/mL (≈ 0.629 µM); MIC [26]: 0.5 µg/mL (≈ 1.26 µM); MIC [27]: 0.125 µg/mL (≈ 0.315 µM); MIC [28]: 0.125 µg/mL (≈ 0.315 µM); MIC [29]: 0.25 µg/mL (≈ 0.629 µM); MIC [30]: 2 µg/mL (≈ 5.03 µM); MIC [31]: 0.125 µg/mL (≈ 0.315 µM); MIC [32]: 0.125 µg/mL (≈ 0.315 µM); MIC [33]: 0.5 µg/mL (≈ 1.26 µM); fractional inhibitory concentration index (FICI) [34]: 1
2 | O=C(Nc1nnc(-c2cccs2)o1)c1ccc(OC(F)(F)F)cc1 | 1 µg/mL (≈ 2.81 µM) | 0.5 µg/mL (≈ 1.41 µM) | 1 µg/mL (≈ 2.81 µM) | 2 µg/mL (≈ 5.63 µM) | 1 µg/mL (≈ 2.81 µM) | 1 µg/mL (≈ 2.81 µM) | 20% | inactive | 1 µg/mL (≈ 2.81 µM) | 2 µg/mL (≈ 5.63 µM) | 1 µg/mL (≈ 2.81 µM) | 0.63 | 1.25 | inactive | Non-Toxic | 0.69 log10CFU/ml | 0.5 µg/mL (≈ 1.41 µM) | 0.5 µg/mL (≈ 1.41 µM) | 4 µg/mL (≈ 11.3 µM) | 2 µg/mL (≈ 5.63 µM) | MBC [35]: > 128 µg/mL; inhibition [23]: inactive; fractional inhibitory concentration index (FICI) [24]: 0.5; MIC [25]: 2 µg/mL (≈ 5.63 µM); MIC [26]: 2 µg/mL (≈ 5.63 µM); MIC [27]: 1 µg/mL (≈ 2.81 µM); MIC [28]: 1 µg/mL (≈ 2.81 µM); MIC [29]: 1 µg/mL (≈ 2.81 µM); MIC [30]: 8 µg/mL (≈ 22.5 µM); MIC [31]: 1 µg/mL (≈ 2.81 µM); MIC [32]: 1 µg/mL (≈ 2.81 µM); MIC [33]: 1 µg/mL (≈ 2.81 µM); Activity [36]: Non-Toxic; fractional inhibitory concentration index (FICI) [34]: 1.06
